Results taken from ChEMBL document CHEMBL1123716, “Synthesis and tumor uptake of 5-halo-1-(2'-fluoro-2'-deoxy-beta-D-ribofuranosyl)[2-14C]uracils” (J Med Chem, 1987).

What was measured:
Conditions in all cases: in vivo
[1] = tested on: Mus musculus; assay: Tissue distribution in BDF1 female mice bearing an implanted lewis lung tumor after intravenous injection in lung at 0.5 h.; assay type: ADME, organism-based
In short: (§1)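 Female BDF₁ mice (18–20 g) carrying transplanted Lewis lung tumor received 23–193 kBq of the [2-¹⁴C]-labeled nucleoside in normal saline via tail vein. The compound was stored as a dry film and reconstituted just before use. Animals were killed at set times, and tissue ¹⁴C was measured by combustion and liquid scintillation. Values are mean ± SD % injected dose per gram of wet tissue, n = 6.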

[2] = tested on: Mus musculus; assay: Tissue distribution in BDF1 female mice bearing an implanted lewis lung tumor after intravenous injection in bone at 24 h.; assay type: ADME, organism-based
In short: (§2)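 Female BDF1 mice (18–20 g) with implanted Lewis lung tumor received the 2-14C compound by tail vein, 23–193 kBq in normal saline, reconstituted from a dry film just before use. Animals were killed at set times and tissues taken for 14C counting by combustion and liquid scintillation. Values are percent injected dose per gram wet tissue, mean ± standard deviation, six animals.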

[3] = tested on: Mus musculus; assay: Tissue distribution in BDF1 female mice bearing an implanted lewis lung tumor after intravenous injection in lung at 1 h.; assay type: ADME, organism-based; in short: as §1
[4] = tested on: Mus musculus; assay: Tissue distribution in BDF1 female mice bearing an implanted lewis lung tumor after intravenous injection in lung at 2 h.; assay type: ADME, organism-based; in short: as §1
[5] = tested on: Mus musculus; assay: Tissue distribution in BDF1 female mice bearing an implanted lewis lung tumor after intravenous injection in muscle at 1 h.; assay type: ADME, organism-based; in short: as §1
[6] = tested on: Mus musculus; assay: Tissue distribution in BDF1 female mice bearing an implanted lewis lung tumor after intravenous injection in skin at 0.5 h.; assay type: ADME, organism-based, Skin of body; in short: as §1
[7] = tested on: Mus musculus; assay: Tissue distribution in BDF1 female mice bearing an implanted lewis lung tumor after intravenous injection in skin at 1 h.; assay type: ADME, organism-based, Skin of body; in short: as §1
[8] = tested on: Mus musculus; assay: Tissue distribution in BDF1 female mice bearing an implanted lewis lung tumor after intravenous injection in skin at 8 h.; assay type: ADME, organism-based, Skin of body; in short: as §1
[9] = tested on: Mus musculus; assay: Tissue distribution in BDF1 female mice bearing an implanted lewis lung tumor after intravenous injection in spleen at 0.5 h.; assay type: ADME, organism-based; in short: as §1
[10] = tested on: Mus musculus; assay: Tissue distribution in BDF1 female mice bearing an implanted lewis lung tumor after intravenous injection in git(Section of intestine) at 0.25 h.; assay type: ADME, organism-based; in short: as §2
[11] = tested on: Mus musculus; assay: Tissue distribution in BDF1 female mice bearing an implanted lewis lung tumor after intravenous injection in bone at 0.5 h.; assay type: ADME, organism-based; in short: as §2
[12] = tested on: Mus musculus; assay: Tissue distribution in BDF1 female mice bearing an implanted lewis lung tumor after intravenous injection in bone at 1 h.; assay type: ADME, organism-based; in short: as §2
[13] = tested on: Mus musculus; assay: Tissue distribution in BDF1 female mice bearing an implanted lewis lung tumor after intravenous injection in git(Section of intestine) at 4 h.; assay type: ADME, organism-based; in short: as §2
[14] = tested on: Mus musculus; assay: Tissue distribution in BDF1 female mice bearing an implanted lewis lung tumor after intravenous injection in git(Section of intestine) at 8 h.; assay type: ADME, organism-based; in short: as §2
[15] = tested on: Mus musculus; assay: Tissue distribution in BDF1 female mice bearing an implanted lewis lung tumor after intravenous injection in heart at 0.5 h.; assay type: ADME, organism-based; in short: as §2
[16] = tested on: Mus musculus; assay: Tissue distribution in BDF1 female mice bearing an implanted lewis lung tumor after intravenous injection in heart at 1 h.; assay type: ADME, organism-based; in short: as §2
[17] = tested on: Mus musculus; assay: Tissue distribution in BDF1 female mice bearing an implanted lewis lung tumor after intravenous injection in heart at 2 h.; assay type: ADME, organism-based; in short: as §2
[18] = tested on: Mus musculus; assay: Tissue distribution in BDF1 female mice bearing an implanted lewis lung tumor after intravenous injection in heart at 24 h.; assay type: ADME, organism-based; in short: as §2
[19] = tested on: Mus musculus; assay: Tissue distribution in BDF1 female mice bearing an implanted lewis lung tumor after intravenous injection in heart at 4 h.; assay type: ADME, organism-based; in short: as §2
[20] = tested on: Mus musculus; assay: Tissue distribution in BDF1 female mice bearing an implanted lewis lung tumor after intravenous injection in heart at 8 h.; assay type: ADME, organism-based; in short: as §2
[21] = tested on: Mus musculus; assay: Tissue distribution in BDF1 female mice bearing an implanted lewis lung tumor after intravenous injection in kidney at 2 h.; assay type: ADME, organism-based; in short: as §2
[22] = tested on: Mus musculus; assay: Tissue distribution in BDF1 female mice bearing an implanted lewis lung tumor after intravenous injection in liver at 0.5 h.; assay type: ADME, organism-based; in short: as §1
[23] = tested on: Mus musculus; assay: Tissue distribution in BDF1 female mice bearing an implanted lewis lung tumor after intravenous injection in liver at 24 h.; assay type: ADME, organism-based; in short: as §1
[24] = tested on: Mus musculus; assay: Tissue distribution in BDF1 female mice bearing an implanted lewis lung tumor after intravenous injection in blood at 0.25 h; assay type: ADME, organism-based; in short: as §2
[25] = tested on: Mus musculus; assay: Tissue distribution in BDF1 female mice bearing an implanted lewis lung tumor after intravenous injection in blood at 0.5 h.; assay type: ADME, organism-based; in short: as §2
[26] = tested on: Mus musculus; assay: Tissue distribution in BDF1 female mice bearing an implanted lewis lung tumor after intravenous injection in blood at 1 h.; assay type: ADME, organism-based; in short: as §2
[27] = tested on: Mus musculus; assay: Tissue distribution in BDF1 female mice bearing an implanted lewis lung tumor after intravenous injection in blood at 4 h.; assay type: ADME, organism-based; in short: as §2
[28] = tested on: Mus musculus; assay: Tissue distribution in BDF1 female mice bearing an implanted lewis lung tumor after intravenous injection in blood at 8 h.; assay type: ADME, organism-based; in short: as §2
[29] = tested on: Mus musculus; assay: Tissue distribution in BDF1 female mice bearing an implanted lewis lung tumor after intravenous injection in spleen at 1 h.; assay type: ADME, organism-based; in short: as §1
[30] = tested on: Mus musculus; assay: Tissue distribution in BDF1 female mice bearing an implanted lewis lung tumor after intravenous injection in spleen at 2 h.; assay type: ADME, organism-based; in short: as §1
[31] = tested on: Mus musculus; assay: Tissue distribution in BDF1 female mice bearing an implanted lewis lung tumor after intravenous injection in spleen at 24 h.; assay type: ADME, organism-based; in short: as §1
[32] = tested on: Mus musculus; assay: Tissue distribution in BDF1 female mice bearing an implanted lewis lung tumor after intravenous injection in spleen at 8 h.; assay type: ADME, organism-based; in short: as §1
[33] = tested on: Mus musculus; assay: Tissue distribution in BDF1 female mice bearing an implanted lewis lung tumor after intravenous injection in stomach at 1 h.; assay type: ADME, organism-based; in short: as §1
[34] = tested on: Mus musculus; assay: Tissue distribution in BDF1 female mice bearing an implanted lewis lung tumor after intravenous injection in stomach at 24 h.; assay type: ADME, organism-based; in short: as §1
[35] = tested on: Mus musculus; assay: Tissue distribution in BDF1 female mice bearing an implanted lewis lung tumor after intravenous injection in stomach at 4 h.; assay type: ADME, organism-based; in short: as §1
[36] = tested on: Mus musculus; assay: Tissue distribution in BDF1 female mice bearing an implanted lewis lung tumor after intravenous injection in stomach at 8 h.; assay type: ADME, organism-based
In short: (§3)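 Female BDF1 mice (18–20 g) carrying a transplanted Lewis lung tumor were given 23–193 kBq of the [2-14C]-labelled nucleoside in normal saline by tail vein. Animals were killed at set times. Tissue 14C was counted by liquid scintillation, after combustion or directly. Values are percent of injected dose per gram wet tissue, as mean ± standard deviation of six animals.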

[37] = tested on: Mus musculus; assay: Tissue distribution in BDF1 female mice bearing an implanted lewis lung tumor after intravenous injection in tumor at 0.25 h.; assay type: ADME, organism-based; in short: as §3
[38] = tested on: Mus musculus; assay: Tissue distribution in BDF1 female mice bearing an implanted lewis lung tumor after intravenous injection in tumor at 2 h.; assay type: ADME, organism-based; in short: as §3
[39] = tested on: Mus musculus; assay: Tissue distribution in BDF1 female mice bearing an implanted lewis lung tumor after intravenous injection in tumor at 24 h.; assay type: ADME, organism-based; in short: as §3
[40] = tested on: Mus musculus; assay: Tissue distribution in BDF1 female mice bearing an implanted lewis lung tumor after intravenous injection in bone at 2 h.; assay type: ADME, organism-based; in short: as §2
[41] = tested on: Mus musculus; assay: Tissue distribution in BDF1 female mice bearing an implanted lewis lung tumor after intravenous injection in muscle at 8 h.; assay type: ADME, organism-based; in short: as §1
[42] = tested on: Mus musculus; assay: Tissue distribution in BDF1 female mice bearing an implanted lewis lung tumor after intravenous injection in lung at 8 h.; assay type: ADME, organism-based; in short: as §1
[43] = tested on: Mus musculus; assay: Tissue distribution in BDF1 female mice bearing an implanted lewis lung tumor after intravenous injection in blood at 24 h.; assay type: ADME, organism-based; in short: as §2
[44] = tested on: Mus musculus; assay: Tissue distribution in BDF1 female mice bearing an implanted lewis lung tumor after intravenous injection in kidney at 4 h.; assay type: ADME, organism-based; in short: as §1
[45] = tested on: Mus musculus; assay: Tissue distribution in BDF1 female mice bearing an implanted lewis lung tumor after intravenous injection in skin at 24 h.; assay type: ADME, organism-based, Skin of body; in short: as §1

## O=c1[nH]c(=O)n([C@H]2O[C@@H](CO)[C@H](O)[C@H]2F)cc1F
[1]
  Tissue distribution: 1.43
[2]
  Tissue distribution: 0.02
[3]
  Tissue distribution: 0.51
[4]
  Tissue distribution: 0.07
[5]
  Tissue distribution: 0.37
[6]
  Tissue distribution: 1.18
[7]
  Tissue distribution: 0.43
[8]
  Tissue distribution: 0.01
[9]
  Tissue distribution: 3.77
[10]
  Tissue distribution: 3.35
[11]
  Tissue distribution: 0.85
[12]
  Tissue distribution: 0.35
[13]
  Tissue distribution: 0.04
[14]
  Tissue distribution: 0.02
[15]
  Tissue distribution: 1.71
[16]
  Tissue distribution: 0.58
[17]
  Tissue distribution: 0.08
[18]
  Tissue distribution: 0.005
[19]
  Tissue distribution: 0.02
[20]
  Tissue distribution: 0.009
[21]
  Tissue distribution: 0.84
[22]
  Tissue distribution: 1.54
[23]
  Tissue distribution: 0.005
[24]
  Tissue distribution: 3.49
[25]
  Tissue distribution: 1.59
[26]
  Tissue distribution: 0.54
[27]
  Tissue distribution: 0.02
[28]
  Tissue distribution: 0.01
[29]
  Tissue distribution: 1.44
[30]
  Tissue distribution: 0.29
[31]
  Tissue distribution: 0.03
[32]
  Tissue distribution: 0.09
[33]
  Tissue distribution: 0.38
[34]
  Tissue distribution: 0.005
[35]
  Tissue distribution: 0.02
[36]
  Tissue distribution: 0.01
[37]
  Tissue distribution: 5.26
[38]
  Tissue distribution: 0.49
[39]
  Tissue distribution: 0.02
[40]
  Tissue distribution: 0.11
[41]
  Tissue distribution: 0.01
[42]
  Tissue distribution: 0.01
[43]
  Tissue distribution: 0.01
[44]
  Tissue distribution: 0.08
[45]
  Tissue distribution: 0.004
